Source: PubChem BioAssay AID652250 (Vanderbilt Specialized Chemistry Center, 2013)
pIC50: −log10 of the molar value. Activity calls are given as the source filed them.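 How the source made its calls: active means compounds leaving under half of the peptide-driven platelet calcium rise; inactive means the rest.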

Target: Proteinase-activated receptor 4 (Homo sapiens) (UniProt Q96RI0)
Assay: inhibition of PAR4-AP calcium signal – cell-based, single concentration, washed platelets, Fluo4 calcium (AID 652250)
Settings: PAR4-AP calcium Fluo4 fluorescence; for % of max PAR4-AP calcium response: at 10 µM, stronger effect = lower value
In short: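 System: Fluo4-AM-loaded washed human platelets; Probe or stimulus: 80 µM PAR4-AP; Signal: fluorescence at 480/540 nm, 1 s intervals; Replicates: triplicate wells.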

Sequence of Proteinase-activated receptor 4 (Homo sapiens) (Q96RI0 whole entry, looked up): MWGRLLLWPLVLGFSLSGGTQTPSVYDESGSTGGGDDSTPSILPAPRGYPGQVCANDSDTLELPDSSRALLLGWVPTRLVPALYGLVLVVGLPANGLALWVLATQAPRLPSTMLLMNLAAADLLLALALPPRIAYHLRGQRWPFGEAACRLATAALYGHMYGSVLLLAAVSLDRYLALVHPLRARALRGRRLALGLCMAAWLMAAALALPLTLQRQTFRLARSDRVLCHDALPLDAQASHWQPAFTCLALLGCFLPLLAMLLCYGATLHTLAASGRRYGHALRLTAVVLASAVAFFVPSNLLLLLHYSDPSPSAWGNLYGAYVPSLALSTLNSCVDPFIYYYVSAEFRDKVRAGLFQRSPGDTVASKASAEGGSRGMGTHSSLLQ

% of max PAR4-AP calcium response | pIC50 | SMILES
inactive |  | COc1ccc(-n2cc(-c3ccccc3)c3c(NCCO)ncnc32)cc1
 | 5.00 | COc1ccc(-c2cn(Cc3cccc(S(C)(=O)=O)c3)c3ccccc23)cn1
 | 4.84 | COc1cccc(Cn2cc(-c3ccc(OC)nc3)c3ccccc32)c1
inactive |  | Fc1ccc(OCCn2cc(C(=S)N3CCCCC3)c3ccccc32)cc1
inactive |  | Clc1ccc(-n2cc(-c3ccccc3)c3c(NCc4ccc5c(c4)OCO5)ncnc32)cc1
inactive |  | CC1CCCCN1C(=O)Cn1cc(C(=O)C(F)(F)F)c2ccccc21 (stereo not given)
inactive |  | Fc1ccc(-c2cn(Cc3ccccc3)c3ccccc23)c(F)n1
inactive |  | COc1ccc2c(c1)c(C(=O)CNc1nc(C)c(C)s1)c(C)n2C
inactive |  | O=C(c1cn(CCOc2ccccc2Cl)c2ccccc12)C(F)(F)F
inactive |  | O=C(Cn1cc(CO)c2ccccc21)Nc1ccc(Cl)cc1
inactive |  | Oc1ccccc1-c1nc2c3c(-c4ccccc4)c(-c4ccccc4)n(Cc4ccco4)c3ncn2n1
inactive |  | O=C(CCc1cn(Cc2ccccc2)c2ccccc12)NCCN1CCOCC1
inactive |  | NC(=O)C1CCN(c2ncnc3c2c(-c2ccccc2)cn3-c2ccc(Cl)cc2)CC1
inactive |  | Fc1cc(-c2cn(Cc3ccccc3)c3ccccc23)cc(F)n1
inactive |  | Cn1cc(CC(=O)N2CCN(c3ccc([N+](=O)[O-])cc3)CC2)c2ccccc21
inactive |  | COCCCNC(=O)Cn1cc(C(=O)C(F)(F)F)c2ccccc21
inactive |  | OCCCNc1ncnc2c1c(-c1ccccc1)cn2-c1ccc(F)cc1
inactive |  | OCCCNc1ncnc2c1c(-c1ccccc1)cn2-c1cccc(Cl)c1
inactive |  | Cc1cn(CC(=O)c2ccccc2)c2ccccc12
inactive |  | Clc1ccccc1CNc1ncnc2c1c(-c1ccccc1)cn2-c1ccccc1
inactive |  | O=C(CSc1ncnc2c1c(-c1ccccc1)cn2-c1ccc(F)cc1)c1ccccc1
inactive |  | Fc1ccc(Cn2cc(C(=S)N3CCCC3)c3ccccc32)cc1
inactive |  | Cn1cc(CC(=O)NCCCN2CCCC2=O)c2ccccc21
inactive |  | COc1ccc(-n2nc(C(=O)NCCC3=CCCCC3)c3c4ccccc4n(C)c3c2=O)cc1Cl

SMILES | % of max PAR4-AP calcium response | pIC50
Cc1ccc(-n2c(/C=C/c3cn(C)c4ccccc34)nc3ccccc3c2=O)cc1 | inactive | 
